From PubChem
ARNT-TACC3 inh: ARNT/TACC3 interaction disruption; Q9Y6A5; AlphaScreen His-ARNT PAS-B/GST-TACC3 binding, luminescence; TACC3 fragment carries E629A point mutation; inhibition, % at 9.99 µM; 390,000 tested, 0.66% active;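 active = mean inhibition of replicates at least 50% and at least half of replicates each reaching 50%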;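 note: 0% = complete ARNT plus TACC3 wells and 100% = ARNT alone without TACC3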
S100A4 MyoIIA: inhibitors of human S100A4 binding to myosin IIA peptide; P26447; S100A4/TAMRA-MyoIIA peptide fluorescence polarization; inhibition, % at 10.7 µM; AID 652163; 360,000 tested, 0.14% active;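 active = mean inhibition of at least 70% across replicates, with every replicate also reaching that level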
Target sequence (P26447 whole entry, looked up): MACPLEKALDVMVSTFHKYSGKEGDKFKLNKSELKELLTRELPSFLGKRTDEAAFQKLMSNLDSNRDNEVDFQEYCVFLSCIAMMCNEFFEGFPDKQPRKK
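Material: S100A4 monomer protein / Buffer or medium: 50 mM HEPES pH 7.2, 10 mM CaCl2, 100 mM KCl / Times: 5 min incubation before reading / Benchmarks: neutral control DMSO, positive control TFP / Reagent: labelled myosin peptide probe, 5 nM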
Casp6 inh: blocks human caspase-6 cleavage activity. purified caspase-6, Z-VEID-R110 cleavage fluorescence. P55212. 350,000 tested, 0.53% active. AID 686996. inhibition, % at 12.5 µM;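 active = mean inhibition across replicates at least about 35%, with every replicate also reaching that limit, limit read from the data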;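 note: 0% = median of neutral control wells and 100% = no fluorescence left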
Target sequence (P55212 24-179 limits assumed): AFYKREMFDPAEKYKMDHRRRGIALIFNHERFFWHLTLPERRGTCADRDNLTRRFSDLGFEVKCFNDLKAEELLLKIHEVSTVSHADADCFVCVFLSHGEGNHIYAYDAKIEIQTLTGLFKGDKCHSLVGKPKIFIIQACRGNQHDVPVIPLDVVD
Target sequence (P55212 194-293 limits assumed): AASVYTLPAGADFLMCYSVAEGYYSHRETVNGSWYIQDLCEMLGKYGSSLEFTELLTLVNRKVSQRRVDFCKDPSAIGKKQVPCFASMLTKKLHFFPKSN
PGC1a acetyl inh: lowers PGC1a acetylation signal in U2OS cells; 350,000 tested, 0.17% active; AlphaScreen anti-acetyl-lysine; with virally co-expressed GCN5 acetyltransferase; inhibition, % at 15.6 µM;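 active = every replicate shows inhibition of at least 40%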;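 note: 0% = neutral control wells and 100% = positive control wells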
rRNA inh HTS: inhibitors of bacterial rRNA selective over humanized ribosomes; 350,000 tested, 1.6% active; E. coli WT GFP vs humanized-ribosome RFP mutants, fluorescence, 24 h; active compounds read low; DMSO median 0, no signal -100; GFP signal change (wild-type ribosome), % (test concentration not listed);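 active = significant combined selectivity score with lowered wild-type GFP, culture density cut under 30%, mutant RFP and density less affected; inactive = any of these conditions unmet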
ERAP1 HTS inh: inhibitors of human ERAP1 aminopeptidase. recombinant ERAP1, Leu-AMC fluorescence, 60 min. inhibition, % at 10.7 µM. 340,000 tested, 0.15% active;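 active = mean replicate inhibition of at least 30%, or all replicates individually reaching that 30% level; inactive = mean below 30% and not every replicate reaching it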;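 note: 0% = neutral control wells and 100% = L-leucinethiol positive control wells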
* hit, by the source's call; i = inactive; nt = not tested or not shown; + = active, no number. In the library only some 2.4% were active in any assay of this set; here they are far more common.

SMILES | ARNT-TACC3 inh | S100A4 MyoIIA | Casp6 inh | PGC1a acetyl inh | rRNA inh HTS | ERAP1 HTS inh
CC(C)CNC(=S)N1CCC(c2nc(-c3ccc(F)cc3)no2)CC1 | 10 | 5 | -7 | 2 | -26* | 0
CS(=O)(=O)c1sc(C#N)c2c1C(=O)CC(c1ccccc1)C2 (stereo unspecified) | 26 | -6 | 5 | 16 | -26* | 5
CN(C)c1ccc(C=c2c3ccccc3n3c2c2ccccc2[n+]3C)cc1 | 11 | -5 | -26 | nt | nt | 5
Cc1ccc2cc(CN(CCc3ccccc3)C(=S)NCCCN(C)C)c(=O)[nH]c2c1 | 6 | 0 | -5 | 8 | -26 | 0
CCOC(=O)c1c(NC(=O)C2CC2)sc2c1CC(C)(C)OC2 | -7 | 34 | -3 | 16 | 18 | 1
CC12C(=O)N(c3nccs3)C(=O)C1(C)C1CCC2O1 (stereo unspecified) | nt | 6 | 0 | 3 | 13 | 0
Cc1nnc(-c2ccc(N3CCOCC3)c([N+](=O)[O-])c2)o1 | 3 | nt | nt | 17 | nt | nt
O=C(Nc1ccc([N+](=O)[O-])cc1)c1ccc(S(=O)(=O)N2CCCC2)cc1 | -2 | -4 | 1 | nt | 10 | 0
C[C@@H]1CN([C@@H](C)CO)C(=O)c2cc(NC(=O)CCN3CCOCC3)ccc2O[C@@H]1CN(C)Cc1ccccc1 | 3 | 1 | 3 | nt | -1 | 2
COc1ccc2noc3c2c1C(=O)c1ccccc1-3 | 22 | -4 | 46* | -15 | -13 | nt
O=C(NCc1ccc(F)cc1)c1ccccc1OCc1ccccc1 | 0 | 9 | -1 | -23 | -38* | -2
COc1ccc2c3c(n(C)c2c1)[C@H](CO)N(C(C)=O)CC31CN(Cc2cccnc2)C1 | nt | nt | nt | nt | 0 | nt
CCCCn1c(N)c(N(CCC(C)C)C(=O)COC(=O)c2ccc([N+](=O)[O-])s2)c(=O)[nH]c1=O | 14 | -3 | 95* | 11 | 7 | 0
CCSS(=O)(=O)c1cccc2cccnc12 | 65* | -4 | 0 | 8 | 20 | 96*
Oc1c(N=Nc2nn[nH]n2)ccc2ccccc12 | nt | 38 | 94* | nt | 7 | -1
CC(=O)N(C)C[C@@H]1Oc2cc(C#CCC(C)C)ccc2S(=O)(=O)N([C@H](C)CO)C[C@@H]1C | 6 | 114* | -4 | -4 | -3 | 3
O=C(/C=C/c1ccccc1)c1ccc2c(c1)OCO2 | 0 | -2 | -1 | 7 | -24* | nt
Cc1nn(-c2ccccc2)c(N)c1Sc1cccc([N+](=O)[O-])c1 | 6 | nt | nt | -8 | nt | nt
CNC(=O)C1CC(=O)N(Cc2ccc3c(c2)OCO3)C(=Nc2ccc(OC)cc2)S1 (stereo unspecified) | 2 | nt | nt | 4 | nt | nt
CCC1(C)Cc2c(sc3nc(SC)nc(NCCN(C)C)c23)CO1 (stereo unspecified) | 3 | nt | nt | nt | nt | nt
O=C(C[C@H]1CC[C@@H]2[C@H](COC[C@H](O)CN2C(=O)Nc2ccc3c(c2)OCO3)O1)N1CCN(c2ccccc2)CC1 | nt | 123* | -10 | -4 | -2 | 2
Cc1[nH]n(C2=NCCS2)c(=O)c1N=Nc1cccc(C(F)(F)F)c1 | -3 | -3 | 0 | nt | -25* | -6
Oc1cccc(/C=N/N(Cc2ccccc2)c2ccccc2)c1 | 15 | 1 | 1 | -3 | -42* | -2
O=C(CSCc1ccccc1)Nc1ccc2c(c1)OCO2 | 19 | nt | nt | -26 | nt | nt
COc1ccc(/C=C2\N=C(c3ccc(C)cc3)OC2=O)cc1 | 3 | -2 | 0 | -5 | 6 | -1
SMILES | ARNT-TACC3 inh | S100A4 MyoIIA | Casp6 inh | PGC1a acetyl inh | rRNA inh HTS | ERAP1 HTS inh
O=C1Nc2ccccc2C1Cc1ccccn1 (stereo unspecified) | -2 | -12 | -1 | nt | 22 | nt
CCC(=O)Nc1ccc2c(c1)OC[C@H](C)N(Cc1ccccc1OC)C[C@H](C)[C@H](OC)CN(C)C2=O | -4 | -1 | -1 | -8 | 1 | -1
C[C@@H](NC(=O)/C(C#N)=C/c1ccc(O)c(O)c1)c1ccccc1 | 1 | 2 | 12 | 0 | nt | 3
COc1ccc(Cl)cc1/C=N/NC(=O)c1c(-c2ccccc2)noc1C | 6 | -6 | -2 | nt | -17* | 2
CS(=O)(=O)c1ccccc1-c1nnc(NC(=O)Cc2ccccc2)o1 | 62* | 0 | 18 | -14 | -5 | 0
C[C@@H]1CN([C@H](C)CO)C(=O)c2cc(NS(=O)(=O)c3ccc(F)cc3)ccc2O[C@@H]1CN(C)CC1CC1 | -6 | -6 | 3 | 9 | 4 | 2
COc1ccc(NC(=O)CSc2sc3c(O)cc(=O)[nH]c3c2C#N)c(OC)c1 | -5 | -6 | 59* | 8 | 8 | 3
CN(/N=C/c1cc(Cl)ccc1O)C1=NS(=O)(=O)c2ccccc21 | 7 | -1 | 2 | 3 | -21* | -2
CC(=O)Nc1ccc(C=NNc2ccc(S(=O)(=O)Nc3ccccc3C(=O)O)cc2[N+](=O)[O-])cc1 | 13 | 1 | 25 | -1 | nt | -21
Cc1cc2c(sc3c(C)ccc(C)c32)c(C)n1 | -2 | 0 | 6 | 2 | -35* | -1
CCCC(=O)Nc1ccc(Cl)c(NC(=S)NC(=O)c2ccco2)c1 | -8 | -1 | 1 | nt | -16* | 0
O=C(O)C1C2CC3OC(=O)C1C3C2 (stereo unspecified) | -3 | 3 | 2 | 62* | 21 | 0
O=C(C[C@@H]1CC[C@H](NC(=O)C2CC2)[C@H](CO)O1)NCC1CC1 | -2 | 10 | 2 | 4 | 2 | -2
COc1ccc(C=NNC(=O)c2ccccc2NS(=O)(=O)c2cccs2)cc1O | 4 | 3 | 3 | 8 | -26* | 0
COc1cccc(C(=O)Nc2ccc3c(c2)C(=O)N(C)[C@H]2CC[C@H](CC(=O)NCCCN4CCOCC4)O[C@H]2CO3)c1 | -7 | -2 | -10 | nt | 2 | -5
CCS(=O)(=O)N1CCN(c2ccccc2F)CC1 | 6 | nt | nt | -1 | nt | nt
COc1ccc(-n2nc3c(c2NC(=O)c2c(-c4ccccc4Cl)noc2C)CS(=O)(=O)C3)cc1 | -4 | -1 | 42* | -15 | -18 | -2
O=C(CSc1nc2ccccc2o1)N/N=C/c1ccccc1 | -5 | nt | nt | -2 | nt | nt
Cc1cc(/C=N/NC(N)=S)c(C)n1-c1ccc(Cl)c(Cl)c1 | nt | -4 | -1 | nt | -3 | 11
CC(C)C[C@@H]1COc2cccc(N3CCN(Cc4ccccc4F)CC3)c2S(=O)(=O)N1 | nt | -7 | -1 | nt | -35* | nt
